The values below come from ChEMBL document CHEMBL1123808, “Synthesis of two glucagon antagonists: receptor binding, adenylate cyclase, and effects on blood plasma glucose levels” (J Med Chem, 1987).

The species named for test [1] is Rattus norvegicus. The experiment in a line: Compound tested for the inhibition of glucagon-mediated hyperglycemia in rats. It counts as functional. More on the design: scale not given: the % may be the effect or the level left. In a few lines:
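Normal male Wistar rats under pentobarbital, femoral vein and artery catheterised. At time 0, glucagon 1 μg/kg and an excess of analogue were given together in the same 0.5 mL buffer bolus. Plasma glucose followed over 50 min as change from basal. Mean of 4-6 animals.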

The species entered for test [2] is Rattus norvegicus. Briefly: Ability to displace [125I]glucagon was determined. Format: functional. In outline:
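Rat liver plasma membranes (male Sprague-Dawley; 50 μg protein/0.5 mL) in Tris-HCl 25 mM pH 7.5 with 1% BSA, incubated with [125I]glucagon (100 000 cpm, 25 fmol) and unlabelled peptide at various concentrations for 10 min at 30 °C. Then iced, filtered and washed, and filter radioactivity counted. Nonspecific binding taken with 1 μM unlabelled glucagon. Triplicates, repeated two or three times. IC50 from displacement curves.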

Test [3] relates to Rattus norvegicus. Briefly: Compound tested for the increase in blood glucose level in rats at a dose of 1 ug/kg in 10 min. Format: functional, organism-based. In outline: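 Male Wistar rats (250-400 g), fed ad libitum, under pentobarbital (70 mg/kg) at 36-37 °C. Peptide given as a femoral-vein bolus in 0.5 mL NaCl 145 mM/Na2CO3 2 mM/0.25% BSA. Plasma glucose from femoral-artery samples at 0, 2, 5, 10, 20, 30, 40, 50 min, expressed as change from each rat's basal level. Buffer-only controls run. n = 4-6.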

The species entered for test [4] is Rattus norvegicus. Briefly: Binding affinity against glucagon receptor was determined in rat by using adenylate cyclase assay. It counts as functional.

`CSCC[C@H](NC(=O)[C@H](CC(C)C)NC(=O)[C@H](Cc1c[nH]c2ccccc12)NC(=O)[C@H](CCC(N)=O)NC(=O)[C@@H](NC(=O)[C@H](Cc1ccccc1)NC(=O)[C@H](CCC(=O)O)NC(=O)[C@H](CCC(N)=O)NC(=O)[C@H](C)NC(=O)[C@H](CCCCN)NC(=O)[C@H](CCCCN)NC(=O)[C@H](CO)NC(=O)[C@H](CC(=O)O)NC(=O)[C@H](CC(C)C)NC(=O)[C@H](Cc1ccc(O)cc1)NC(=O)[C@H](CCCNC(=N)N)NC(=O)[C@H](CO)NC(=O)[C@H](Cc1cc(I)c(O)c(I)c1)NC(=O)[C@H](CC(=O)O)NC(=O)[C@H](CO)NC(=O)[C@@H](NC(=O)[C@H](Cc1ccccc1)NC(=O)[C@H](Cc1ccc(O)cc1)NC(=O)[C@@H](Cc1ccccc1)NC(=O)[C@H](CCC(N)=O)NC(=O)[C@H](CO)NC(=O)[C@@H](N)Cc1c[nH]cn1)[C@@H](C)O)C(C)C)C(=O)N[C@@H](CC(N)=O)C(=O)N[C@H](C(=O)O)[C@@H](C)O` [listing 1 of 2 here] had an Activity in the test filed under Rattus norvegicus [1] of 50%.
Usually IC50 stands for the concentration needed to halve the response being measured. For the molecule `CSCC[C@H](NC(=O)[C@H](CC(C)C)NC(=O)[C@H](Cc1c[nH]c2ccccc12)NC(=O)[C@H](CCC(N)=O)NC(=O)[C@@H](NC(=O)[C@H](Cc1ccccc1)NC(=O)[C@H](CCC(=O)O)NC(=O)[C@H](CCC(N)=O)NC(=O)[C@H](C)NC(=O)[C@H](CCCCN)NC(=O)[C@H](CCCCN)NC(=O)[C@H](CO)NC(=O)[C@H](CC(=O)O)NC(=O)[C@H](CC(C)C)NC(=O)[C@H](Cc1ccc(O)cc1)NC(=O)[C@H](CCCNC(=N)N)NC(=O)[C@H](CO)NC(=O)[C@H](Cc1cc(I)c(O)c(I)c1)NC(=O)[C@H](CC(=O)O)NC(=O)[C@H](CO)NC(=O)[C@@H](NC(=O)[C@H](Cc1ccccc1)NC(=O)[C@H](Cc1ccc(O)cc1)NC(=O)[C@@H](Cc1ccccc1)NC(=O)[C@H](CCC(N)=O)NC(=O)[C@H](CO)NC(=O)[C@@H](N)Cc1c[nH]cn1)[C@@H](C)O)C(C)C)C(=O)N[C@@H](CC(N)=O)C(=O)N[C@H](C(=O)O)[C@@H](C)O` [listing 2 of 2 here], the IC50 in the test listed under Rattus norvegicus [2] was 13 nM.
The molecule GLUCAGON [listing 1 of 2 here] registered an Activity with Rattus norvegicus [3] of 95.1 mg/dL. In the test filed under Rattus norvegicus [4], this molecule showed an ED50 of 9.6 nM.
For GLUCAGON [listing 2 of 2 here], the IC50 in the test filed under Rattus norvegicus [2] turned out to be 6.7 nM.
